Source: PMC5954213 (Molecular pharmaceutics, 2018)
Entries after “also recorded” stand apart in the source; their conditions may differ.

Columns and labels:
[1] = test system: ova s/c BALB/c mice; test: Quantification of airway inflammatory cells in BALF by flow cytometry; type: in vivo, mouse
[2] = test system: ova s/c mice; test: Mucin volume density in lung sections; type: in vivo, mouse
[3] = test system: ova s/c BALB/c mice; test: Airway hyperresponsiveness; type: in vivo, mouse
[4] = test system: α1-3,5β3γ2 GABAARs; type: cell-based; conditions: 0.1 μM or 1 μM, current evoked by GABA
Summary of the method: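 Cells were transiently transfected with the indicated α subunit plus β3 and γ2L. Mean enhancement of the GABA-evoked current by 0.1 or 1 μM test compound was measured by patch clamp, n = 5, mean ± SEM.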

[5] = test system: peripheral GABAAR; test: NIMH Psychoactive Drug Screening Program; type: binding; conditions: 10 μM
[6] = Mouse plasma protein binding; type: in vitro ADME
[7] = test system: guinea pig airway smooth muscle contracted with 1 μM substance P; test: Relaxation of substance P-contracted guinea pig tracheal rings
[8] = In vitro microsomal stability, human; type: in vitro ADME
[9] = test system: ova s/c mice; test: Cytokine expression in lung homogenate; type: in vivo, mouse; conditions: 100 mg/kg p.o. twice daily 5 days
Summary of the method: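 Male Balb/c mice were ova/alum-sensitized i.p. on days 0, 7 and 14, then challenged i.n. with ova for 5 days. During challenge they received test compound 100 mg/kg or vehicle (2% HPMC, 2.5% PEG) by oral gavage b.i.d. for 5 days. Snap-frozen whole lung was homogenized in T-PER with protease inhibitors and spun 10,000 rpm for 5 min. Supernatant went to a Th1/Th2/Th17 cytometric bead array on flow cytometry. n = 10/group, one-way ANOVA versus vehicle.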

[10] = test system: mice; test: Sensorimotor coordination study using a rotarod apparatus; type: in vivo, mouse; conditions: 100 mg/kg oral; 15 rpm, 3 minutes, three time points
Summary of the method: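 Mice were dosed orally with 100 mg/kg test compound or vehicle (2% HPMC, 2.5% PEG), n = 9. They were tested on a rotarod at 15 rpm for up to 3 min at three time points, and time balanced was recorded. The control was diazepam 5 mg/kg i.p. in 5% DMSO/35% propylene glycol/60% PBS.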

[11] = test system: CD4+ T lymphocytes isolated from ova s/c mice; test: Automated patch clamp with CD4+ T lymphocytes in the presence of 600 nM GABA; type: cell-based, mouse
Summary of the method: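 Splenic CD4+ T cells from ova s/c BALB/c mice were magnetically enriched after RBC lysis, then suspended at 5x10^6 cells/ml in extracellular solution (pH 7.4) with CsCl-based intracellular solution (pH 7.2). Automated whole-cell patch clamp was held at −80 mV. Test compound (final DMSO 0.1%) was applied for 3 s with 600 nM GABA, which was set as 100%. Eight independent runs, n = 12. EC50 and top came from a sigmoidal fit.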

[12] = In vitro microsomal stability, mouse; type: in vitro ADME
[13] = Pharmacokinetic profile in mouse blood, lungs and brain; type: in vivo
Summary of the method: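 Mice received a single oral gavage of 25 mg/kg test compound, suspended by grinding with PEG and then adding 2% HPMC (final vehicle 2% HPMC, 2.5% PEG). Blood, lung and brain were sampled over time and analysed by LC-MS/MS. Tmax, Cmax, AUC and elimination rate constant were calculated from the concentration-time profiles.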

[14] = test system: ova s/c mice; test: EdU staining of lung sections; type: in vivo, mouse; conditions: 100 mg/kg; compared to vehicle-treated ova s/c mice
Summary of the method: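 Ova s/c mice were dosed orally with test compound 100 mg/kg b.i.d. for 5 days or with vehicle. They received EdU 100 mg/kg i.p. once and were euthanized 4 h later. Lungs were formalin-fixed and paraffin-embedded, and 6 μm sections were permeabilized with 0.5% Triton X-100 for 20 min. EdU was click-labelled with Alexa Fluor 488 azide for 30 min in the dark, with Hoechst 33342 counterstain. Sections were read by fluorescence microscopy.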

SMILES: OCc1cc(C(O)CNCCCCCCOCCCCc2ccccc2)ccc1O (stereo not shown) [salmeterol, reference compound]
- BALF eosinophil population ([1]; 1 mg/kg p.o. b.i.d. 5 days): no significant effect
- BALF macrophage population ([1]; 1 mg/kg p.o. b.i.d. 5 days): no significant effect
- number of BALF CD4+ T cells ([1]; 1 mg/kg p.o. b.i.d. 5 days): reduced
- total inflammatory cells (leukocyte numbers) in BALF ([1]; 1 mg/kg p.o. b.i.d. 5 days): did not significantly change
- mucous levels in the airways ([2]; 1 mg/kg b.i.d. 5 days): no effect
- effect on AHR (sRaw) ([3]; 1 mg/kg p.o. b.i.d. 5 days): no anti-AHR effect
- effect on AHR (sRaw) ([3]; single oral dose 10 mg/kg acutely before measurement (data not shown)): without any significant effect on AHR

SMILES: C[C@H]1N=C(c2ccccc2F)c2cc(Br)ccc2-n2cnc(C(=O)O)c21 [MIDD0301]
- activation of GABAARs among alpha subtypes tested [4]: activating GABAARs strongly
- binding [5]: no significant binding
- plasma protein binding [6]: 88%
- time to partial relaxation of muscle constriction ([7]; 25 μM in organ bath): ≤ 15 min
- reversibility of relaxation effect ([7]; ASM washed with buffer and contracted again with substance P): reversible
- pharmaceutically active concentration in tissue ([7]; assuming tracheal concentration is 10% of organ bath concentration): single digit micromolar concentration
- smooth muscle relaxation compared with compound 2 ([7]; comparison with compound 2 data of ref 13): more pronounced smooth muscle relaxation
- concentration giving significant relaxation of pre-contracted smooth muscle ([7]; substance P 1 μM, 60 minute assay, vs vehicle 0.1% DMSO): ≥ 25 µM
- number of BALF CD4+ T cells ([1]; 20 mg/kg p.o. b.i.d. 5 days): significantly reduced
- number of BALF CD4+ T cells ([1]; 50 mg/kg p.o. b.i.d. 5 days): significantly reduced
- BALF F4/80+ cells (macrophages) ([1]; 100 mg/kg p.o. b.i.d. 5 days): reduced their numbers significantly
- BALF Siglec F+ cell population (eosinophils/alveolar macrophages) ([1]; 100 mg/kg p.o. b.i.d. 5 days): reduced their numbers significantly
- number of BALF CD4+ T cells ([1]; 100 mg/kg p.o. b.i.d. 5 days): significantly reduced
- total inflammatory cells (CD45+) in BALF ([1]; 100 mg/kg p.o. b.i.d. 5 days): significant suppression
- microsomal stability t1/2 [8]: 25.77 h
- mucous production in the airways (mucin volume density) ([2]; 20 mg/kg b.i.d. 5 days): did not produce a significant change
- mucous production in the airways (mucin volume density) ([2]; 50 mg/kg b.i.d. 5 days): did not produce a significant change
- mucous production in the airways (mucin volume density) ([2]; 100 mg/kg b.i.d. 5 days): did not produce a significant change
- effect on AHR (sRaw) ([3]; 20 mg/kg p.o. b.i.d. 5 days, 12.5 mg/ml methacholine): downward trend; also recorded: did not reduce AHR significantly
- effect on AHR (sRaw) ([3]; 50 mg/kg p.o. b.i.d. 5 days, 12.5 mg/ml methacholine): sufficient to overcome induced AHR
- effect on AHR (sRaw) ([3]; 100 mg/kg p.o. b.i.d. 5 days, 12.5 mg/ml nebulized methacholine): significantly reduced AHR
- IFN-γ concentration in lung homogenates [9]: not altered significantly
- IL-2 concentration in lung homogenates [9]: not altered significantly
- IL-6 concentration in lung homogenates [9]: not altered significantly
- IL-10 expression in the lung [9]: not significantly altered
- IL-17A levels in lung homogenates [9]: significantly reduced
- lung TNF-α levels [9]: decreased
- IL-4 levels in lung homogenates ([9]; vs vehicle-treated ova s/c mice): reduced
- sensorimotor inhibition on rotarod [10]: absence of sensorimotor inhibition
- concentration at which current change saturated ([11]; 600 nM GABA): 100 nM
- maximal potentiation ([11]; 600 nM GABA = 100 %): 512%
- EC50 ([11]; read-out: EC50 of current potentiation, 600 nM GABA): 17 nM
- microsomal stability t1/2 [12]: 9.15 h
- blood brain barrier penetration ([13]; 25 mg/kg single oral): Poor
- Tmax ([13]; blood and lung, 25 mg/kg single oral): ≤ 0.667 h
- AUC ([13]; blood, 25 mg/kg single oral): 2087.1 µg·min/g
- Cmax ([13]; blood, 25 mg/kg single oral): 8.24 µg/g
- half-life ([13]; blood, 25 mg/kg single oral): 13.9 h
- rate of elimination ([13]; blood, 25 mg/kg single oral): 0.001 min⁻¹
- AUC ([13]; brain, 25 mg/kg single oral): 107.7 µg·min/g
- elimination rate compared with blood ([13]; lung tissue, 25 mg/kg single oral): somewhat faster
- AUC ([13]; lung, 25 mg/kg single oral): 1390.5 µg·min/g
- Cmax ([13]; lungs, 25 mg/kg single oral): 4.39 µg/g
- half-life ([13]; pharmacokinetic studies, as stated in abstract): ~14 h
- EdU cell staining of lung sections (alveolar region) [14]: reduced cell staining
